Drawing on ChEMBL document CHEMBL1148785, “Second generation tetrahydroquinoline-based protein farnesyltransferase inhibitors as antimalarials” (J Med Chem, 2007), this text covers inhibition and EC50 for 32 molecules.

Assay [1] concerns Plasmodium falciparum. The assay is described as follows: Inhibition of Plasmodium falciparum protein farnesyltransferase at 50 nM by scintillation proximity assay.
The subject of assay [2] is Plasmodium falciparum. The assay is described as follows: Antimalarial activity against Plasmodium falciparum 3D7. The class given is functional. The note with it: Plasmodium falciparum, 3D7; read-out: ED50 (the source's name). A digest of the protocol: (§1)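 Asynchronous culture in type A+ erythrocytes at 0.5% parasitemia and 0.5% hematocrit, grown in RPMI-1640 with 20% heat-inactivated human A+ plasma. Compound was serially diluted from a top final 5 µM, with DMSO vehicle as 100% growth. Plates ran 48 h at 37 °C under 5% CO2/5% O2/90% N2, then [3H]-hypoxanthine (0.3 µCi) for 24 h. Filter-harvested counts were corrected for the uninfected-RBC background. ED50 by linear regression; duplicates averaged.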

Assay [3] relates to Plasmodium falciparum. Put plainly: Antimalarial activity against Plasmodium falciparum K1. It is filed as functional. The note with it: Plasmodium falciparum, K1; read-out: ED50 (the source's name). In short, it runs like this:
as §1

Assay [4] deals with Plasmodium falciparum. Put plainly: Inhibition of Plasmodium falciparum protein farnesyltransferase at 0.5 nM by scintillation proximity assay. (SPA uses beads or plates that emit light when radiolabelled molecules are held near them.)
Assay [5] deals with Plasmodium falciparum. The assay is described as follows: Inhibition of Plasmodium falciparum protein farnesyltransferase at 5 nM by scintillation proximity assay.

With `Cn1cncc1CN1CC(N(Cc2ccccc2C(F)(F)F)S(=O)(=O)c2ccccn2)Cc2cc(C#N)ccc21` (stereo not given), the inhibition – broadly, the relative decrease from the control value, in per cent – in the assay on Plasmodium falciparum [1] came out at 91%; with Plasmodium falciparum [4], 0%; with Plasmodium falciparum [5], 38%. Besides, the EC50 with Plasmodium falciparum [2] amounted to 650 nM; in the assay on Plasmodium falciparum [3], 3000 nM.
The like results for `Cn1cnc(S(=O)(=O)N(Cc2ncoc2-c2ccccc2)C2Cc3cc(C#N)ccc3N(Cc3cncn3C)C2)c1` (stereo not given) were, in that order, 92%, 0%, 20%, 490 nM and 890 nM.
The like results for `COC(=O)NCCN(C1Cc2cc(C#N)ccc2N(Cc2cncn2C)C1)S(=O)(=O)c1ccccn1` (stereo not given) were, in that order, 90%, 14%, 47%, 510 nM and 400 nM.
For the molecule `Cn1cnc(S(=O)(=O)N(CC(=O)NC(C)(C)C)C2Cc3cc(C(=O)NC(C)(C)C)ccc3N(Cc3cncn3C)C2)c1` (stereo not given), the inhibition in the assay with Plasmodium falciparum [1] worked out at 25%; in the assay on Plasmodium falciparum [4] it was 4%; in the assay on Plasmodium falciparum [5], 0%. The EC50 with Plasmodium falciparum [2] and with Plasmodium falciparum [3] was greater than 5000 nM in each case.
`Cn1cnc(S(=O)(=O)N(CCc2ccccc2F)C2Cc3cc(C#N)ccc3N(Cc3cncn3C)C2)c1` (stereo not given): the inhibition is 100% with Plasmodium falciparum [1], 43% in the assay with Plasmodium falciparum [4] and 98% with Plasmodium falciparum [5]. Further, the EC50 in the assay on Plasmodium falciparum [2] and in the assay with Plasmodium falciparum [3] was 16 nM in each case.
Take `COC(=O)N1CCC(CN(C2Cc3cc(C#N)ccc3N(Cc3cncn3C)C2)S(=O)(=O)c2cnn(C)c2)CC1` (stereo not given): the inhibition was 100% in the assay on Plasmodium falciparum [1], 39% with Plasmodium falciparum [4] and 98% in the assay on Plasmodium falciparum [5]. Further, the figures for the EC50 in the assay on Plasmodium falciparum [2] and with Plasmodium falciparum [3] were 42 nM and 45 nM, respectively.
The matching figures for `Cc1c(S(=O)(=O)N(Cc2ccc(S(C)(=O)=O)cc2)C2Cc3cc(C#N)ccc3N(Cc3cncn3C)C2)ncn1C` (stereo not given): 92%, 23%, 70%, 320 nM and 450 nM.
As for `COC(=O)N1CCC(CN(C2Cc3cc(C#N)ccc3N(Cc3cncn3C)C2)S(=O)(=O)c2ccc3oc(=O)ccc3c2)CC1` (stereo not given), the inhibition in the assay on Plasmodium falciparum [1] worked out at 68%; with Plasmodium falciparum [4], 2%; with Plasmodium falciparum [5] it was 21%. Also, the EC50 in the assay with Plasmodium falciparum [2] and in the assay on Plasmodium falciparum [3] was greater than 5000 nM throughout.
Regarding `Cn1cncc1CN1CC(N(Cc2ccc(S(C)(=O)=O)cc2)S(=O)(=O)c2ccccn2)Cc2cc(C#N)ccc21` (stereo not given), the inhibition was 96% with Plasmodium falciparum [1], 49% in the assay on Plasmodium falciparum [4] and 84% in the assay with Plasmodium falciparum [5]. For the same molecule, the EC50 in the assay on Plasmodium falciparum [2] was 210 nM; in the assay on Plasmodium falciparum [3], 405 nM.
The like results for `COC(=O)N1CCC(CN(C2Cc3cc(C#N)ccc3N(Cc3cncn3C)C2)S(=O)(=O)c2cncn2C)CC1` (stereo not given) were, in that order, 99%, 72%, 99%, 3 nM and 1.6 nM.
In the case of `COC(=O)N1CCC(CN(C2Cc3cc(C#N)ccc3N(Cc3cncn3C)C2)S(=O)(=O)c2cn(C)c(C)n2)CC1` (stereo not given), the results for the inhibition with Plasmodium falciparum [1], in the assay on Plasmodium falciparum [4] and with Plasmodium falciparum [5] were 100%, 39% and 96%, respectively. For the same molecule, the values for the EC50 in the assay on Plasmodium falciparum [2] and in the assay on Plasmodium falciparum [3] were 60 nM and 75 nM, respectively.
The matching figures for `Cn1cnc(CN2CC(N(CCn3cccc3)S(=O)(=O)c3cn(C)cn3)Cc3cc(-c4ccccc4)ccc32)c1` (stereo not given): 90%, 0%, 38%, 460 nM and 150 nM.
The like results for `C=C(Br)CN(C1Cc2cc(-c3ccccc3)ccc2N(Cc2cncn2C)C1)S(=O)(=O)c1cn(C)cn1` (stereo not given) were, in that order, 97%, 21%, 89%, 380 nM and 360 nM.
The like results for `COC(=O)N1CCC(CN(C2Cc3cc(C#N)ccc3N(Cc3cncn3C)C2)S(=O)(=O)N(C)C)CC1` (stereo not given) were, in that order, 58%, 0%, 19%, 1600 nM and 2400 nM.
As to `Cn1cncc1CN1CC(N(Cc2ccccc2F)S(C)(=O)=O)Cc2cc(C#N)ccc21` (stereo not given), the inhibition in the assay on Plasmodium falciparum [1] was 51%; with Plasmodium falciparum [4] it was 0%; in the assay with Plasmodium falciparum [5] it was 7%. The EC50 was 600 nM in the assay with Plasmodium falciparum [2] and greater than 5000 nM in the assay on Plasmodium falciparum [3].
Regarding `Cn1cncc1CN1CC(N(CCn2ccc3ccccc32)S(=O)(=O)c2ccccn2)Cc2cc(C#N)ccc21` (stereo not given), the inhibition with Plasmodium falciparum [1] is 98%; in the assay on Plasmodium falciparum [4] it was 10%; in the assay with Plasmodium falciparum [5] it was 79%. The EC50 in the assay on Plasmodium falciparum [2] is 370 nM; with Plasmodium falciparum [3] it was 400 nM.
As for `COC(=O)NCCCN(C1Cc2cc(C#N)ccc2N(Cc2cncn2C)C1)S(=O)(=O)c1cn(C)cn1` (stereo not given), the inhibition with Plasmodium falciparum [1] was 100%; in the assay with Plasmodium falciparum [4], 61%; with Plasmodium falciparum [5], 96%. In addition, the EC50 with Plasmodium falciparum [2] worked out at 19 nM; in the assay on Plasmodium falciparum [3], 17 nM.
The like results for `Cn1cncc1CN1CC(N(Cc2ccc(S(C)(=O)=O)cc2)S(=O)(=O)c2cncn2C)Cc2cc(C#N)ccc21` (stereo not given) were, in that order, 100%, 84%, 100%, less than 20 nM and less than 20 nM.
The matching figures for `Cn1cncc1CN1CC(N(Cc2ccc(S(C)(=O)=O)cc2)S(=O)(=O)c2ccc3c(c2)OCCCO3)Cc2cc(C#N)ccc21` (stereo not given): 97%, 10%, 78%, 2100 nM and 3500 nM.
The matching figures for `CN(C)C(=O)N1CCC(CN(C2Cc3cc(C#N)ccc3N(Cc3cncn3C)C2)S(=O)(=O)c2ccccn2)CC1` (stereo not given): 100%, 94%, 35%, 13 nM and 11.5 nM.
For `COC(=O)N1CCC(CN(C2Cc3cc(C#N)ccc3N(Cc3cncn3C)C2)S(=O)(=O)c2ccc(OC)cc2)CC1` (stereo not given), the inhibition in the assay on Plasmodium falciparum [1] turned out to be 98%; in the assay on Plasmodium falciparum [4], 14%; in the assay with Plasmodium falciparum [5] it was 79%. Further, the results for the EC50 with Plasmodium falciparum [2] and with Plasmodium falciparum [3] were 170 nM and 190 nM, respectively.
Turning to `Cn1cncc1CN1CC(N(CCC2(C)OCC(C)(C)CO2)S(=O)(=O)c2ccccn2)Cc2cc(C#N)ccc21` (stereo not given), the figures for the inhibition in the assay with Plasmodium falciparum [1], in the assay with Plasmodium falciparum [4] and with Plasmodium falciparum [5] were 95%, 18% and 66%, respectively. In addition, the EC50 with Plasmodium falciparum [2] was found to be 440 nM; in the assay on Plasmodium falciparum [3], 240 nM.
Regarding `Cn1cnc(S(=O)(=O)N(CCN)C2Cc3cc(C#N)ccc3N(Cc3cncn3C)C2)c1` (stereo not given), the inhibition is 72% with Plasmodium falciparum [1], 0% with Plasmodium falciparum [4] and 15% with Plasmodium falciparum [5]. In addition, the EC50 in the assay with Plasmodium falciparum [2] and with Plasmodium falciparum [3] was greater than 5000 nM in each case.
For `Cn1cncc1CN1CC(N(CC2CCN(C(=O)N3CCCCC3)CC2)S(=O)(=O)c2ccccn2)Cc2cc(C#N)ccc21` (stereo not given), the values for the inhibition with Plasmodium falciparum [1], in the assay on Plasmodium falciparum [4] and with Plasmodium falciparum [5] were 94%, 62% and 14%, respectively. Also, the EC50 in the assay on Plasmodium falciparum [2] was 140 nM; in the assay with Plasmodium falciparum [3], 200 nM.
The matching figures for `COC(=O)N1CCC(CN(C2Cc3cc(C#N)ccc3N(Cc3cncn3C)C2)S(C)(=O)=O)CC1` (stereo not given): 66%, 0%, 5%, 2700 nM and greater than 5000 nM.
The matching figures for `Cn1cncc1CN1CC(N(Cc2ccccc2F)C(=O)C2CC2)Cc2cc(C#N)ccc21` (stereo not given): 33%, 0%, 0%, 950 nM and 2000 nM.
As for `CN(C)S(=O)(=O)N(Cc1ccccc1F)C1Cc2cc(C#N)ccc2N(Cc2cncn2C)C1` (stereo not given), the inhibition with Plasmodium falciparum [1] was determined as 62%; in the assay on Plasmodium falciparum [4], 8%; with Plasmodium falciparum [5] it was 10%. Besides, the EC50 came out at 360 nM with Plasmodium falciparum [2] and 3600 nM with Plasmodium falciparum [3].
The like results for `CC(C)NC(=O)N1CCC(CN(C2Cc3cc(C#N)ccc3N(Cc3cncn3C)C2)S(=O)(=O)c2ccccn2)CC1` (stereo not given) were, in that order, 100%, 93%, 38%, 65 nM and 45 nM.
The like results for `CCN(CCCCN(C1Cc2cc(C#N)ccc2N(Cc2cncn2C)C1)S(=O)(=O)c1ccccn1)C(=O)OC(C)(C)C` (stereo not given) were, in that order, 92%, 6%, 52%, 1250 nM and 2600 nM.
The matching figures for `Cn1cncc1CN1CC(N(CCc2ccccc2F)S(=O)(=O)c2ccccn2)Cc2cc(C#N)ccc21` (stereo not given): 98%, 22%, 81%, 120 nM and 600 nM.
With `Cn1cnc(CN2CC(N(Cc3ccc(S(C)(=O)=O)cc3)S(=O)(=O)c3cn(C)cn3)Cc3cc(-c4ccccc4)ccc32)c1` (stereo not given), the inhibition in the assay on Plasmodium falciparum [1] worked out at 98%; in the assay with Plasmodium falciparum [4], 32%; in the assay on Plasmodium falciparum [5], 84%. The EC50 in the assay with Plasmodium falciparum [2] is 270 nM; in the assay on Plasmodium falciparum [3], 450 nM.
The matching figures for `Cn1cncc1CN1CC(N(Cc2ccccc2F)S(=O)(=O)c2ccccc2)Cc2cc(C#N)ccc21` (stereo not given): 86%, 10%, 44%, 730 nM and 750 nM.
